Measurements: PMC3227417 (Cancer prevention research (Philadelphia, Pa.), 2009)
Where two headings read alike, the source gives them in different places. Blank lines part the entries; values can stand above or below the compound they belong to.

Experiments:
[1] = tested on: human HT-29 colon tumor xenograft; experiment: HT-29 colon tumor xenograft, treatment of established tumors; format: in vivo, mice; conditions: for median number of days to reach a tumor weight of 2,000 mg: control 42.8 days; for median number of days to reach a tumor weight of 3,000 mg: control 52.2 days
[2] = biological target: T1, purified ovine COX-2 (Ovis aries, UniProt P79208); experiment: COX-2 colorimetric enzyme assay with purified isozyme; format: biochemical
T1 sequence (P79208 17-603): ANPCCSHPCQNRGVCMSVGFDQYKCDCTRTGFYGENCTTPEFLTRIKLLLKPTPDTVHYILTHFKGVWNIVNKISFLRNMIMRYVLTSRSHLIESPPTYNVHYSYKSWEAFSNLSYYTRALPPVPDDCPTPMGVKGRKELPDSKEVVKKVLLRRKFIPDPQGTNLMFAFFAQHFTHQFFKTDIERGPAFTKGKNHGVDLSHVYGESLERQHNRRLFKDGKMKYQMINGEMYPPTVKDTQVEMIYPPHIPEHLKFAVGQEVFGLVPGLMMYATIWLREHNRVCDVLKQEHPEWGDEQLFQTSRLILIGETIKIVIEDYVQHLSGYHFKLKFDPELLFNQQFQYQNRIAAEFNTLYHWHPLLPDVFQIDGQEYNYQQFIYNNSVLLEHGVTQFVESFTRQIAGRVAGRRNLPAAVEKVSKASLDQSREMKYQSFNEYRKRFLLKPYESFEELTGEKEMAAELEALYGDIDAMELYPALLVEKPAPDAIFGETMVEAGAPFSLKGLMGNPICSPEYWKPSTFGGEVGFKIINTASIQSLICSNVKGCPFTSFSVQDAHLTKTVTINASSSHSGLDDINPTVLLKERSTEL

[3] = biological target: T2, purified ovine COX-1 (Ovis aries, UniProt P05979); experiment: COX-1 colorimetric enzyme assay with purified isozyme; format: biochemical
T2 sequence (P05979 25-600): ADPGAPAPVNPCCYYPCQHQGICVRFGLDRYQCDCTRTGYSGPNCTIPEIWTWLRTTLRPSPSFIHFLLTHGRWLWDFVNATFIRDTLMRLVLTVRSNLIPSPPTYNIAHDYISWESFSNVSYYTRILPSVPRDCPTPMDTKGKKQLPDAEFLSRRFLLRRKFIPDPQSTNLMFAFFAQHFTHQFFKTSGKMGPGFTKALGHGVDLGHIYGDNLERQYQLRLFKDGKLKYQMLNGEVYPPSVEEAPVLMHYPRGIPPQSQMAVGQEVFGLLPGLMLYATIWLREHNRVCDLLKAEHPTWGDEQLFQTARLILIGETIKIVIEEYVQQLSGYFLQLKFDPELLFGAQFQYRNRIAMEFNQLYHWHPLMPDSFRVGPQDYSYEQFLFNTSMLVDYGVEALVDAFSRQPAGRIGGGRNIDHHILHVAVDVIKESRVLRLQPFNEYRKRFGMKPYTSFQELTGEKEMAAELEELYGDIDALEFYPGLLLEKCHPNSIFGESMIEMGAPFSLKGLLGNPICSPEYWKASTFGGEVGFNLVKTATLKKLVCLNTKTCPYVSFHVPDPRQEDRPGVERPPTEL

[4] = tested on: HT-29 colon tumor cells; experiment: TUNEL apoptosis assay; format: cell-based, human; conditions: 24 hours, vehicle 2.3%
Summary of the method: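 HT-29 cells were seeded at 2 × 10^6 per 10 cm dish and grown 48 h. Medium was then replaced with test compound or vehicle for 24 h. Cells were fixed in 4% formalin on ice for 15 min. Strand breaks were labelled with BrdUrd, detected with anti-BrdUrd Alexa Fluor 488, and nuclei stained with propidium iodide. TUNEL-positive percentage was read by flow cytometry (≥10,000 events). Mean ± SE.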

[5] = tested on: HT-29 colon tumor cells; experiment: Growth assay; format: cell-based, human; conditions: for continuous treatment required to reach maximum potency of growth inhibition: HT-29 time course
Summary of the method: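 HT-29 cells were grown in RPMI 1640 with 5% FBS at 37°C under 5% CO2, using only cultures with >95% viability. Cells were seeded at 5,000/well, left 16 h, then treated continuously for 72 h at 37°C. Viable cell number was read as ATP luminescence (CellTiterGlo). A time course experiment used the same read-out. Mean, SE shown.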

[6] = tested on: NCr-nu/nu mice; format: in vivo
[7] = tested on: HT-29 colon tumor cells; experiment: Proliferation assay; format: cell-based, human; conditions: read-out: IC50 to inhibit DNA synthesis (3H-thymidine incorporation); HT-29, 72 h of treatment
[8] = tested on: human HT-29 colon tumor xenograft; experiment: HT-29 colon tumor xenograft, treatment from day of tumor implantation; format: in vivo
[9] = Pharmacokinetic study, plasma levels after single gastric gavage; format: in vivo, mice; conditions: for plasma level: mice, ± SD
[10] = tested on: caspases 3 and 7 activity in HT-29 colon tumor cells; experiment: Caspase-Glo 3/7 apoptosis assay; format: cell-based, human; conditions: HT-29, 25 µmol/L
Summary of the method: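 HT-29 cells were seeded at 10,000/well and grown 18–24 h before treatment. Treatment lasted 2–8 h: time course at 25 µmol/L, and dose-response at 5 h exposure. Caspase 3/7 activity was read as luminescence from substrate cleavage (Caspase-Glo 3/7).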

[11] = 250 mg/kg twice daily gastric gavage, 55 days
[12] = read-out: COX-2 IC50, purified COX-2 isozyme, arachidonic acid, 25°C, 5 min
[13] = read-out: COX-1 IC50, purified COX-1 isozyme, arachidonic acid, 25°C, 5 min
[14] = purified COX-2 isozyme, arachidonic acid, 25°C, 5 min
[15] = purified COX-1 isozyme, arachidonic acid, 25°C, 5 min

Compound: CCc1c2c(nc3ccc(OC(=O)N4CCC(N5CCCCC5)CC4)cc13)-c1cc3c(c(=O)n1C2)COC(=O)[C@]3(O)CC.Cl [Camptosar, irinotecan HCl]
- median number of days to reach a tumor weight of 2,000 mg [1]: 48.2 days
- median number of days to reach a tumor weight of 3,000 mg [1]: 58.7 days

- IC50 [2]: 2.7 µM
Compound: CS(=O)(=O)c1ccc(C2=C(c3ccccc3)C(=O)OC2)cc1 [Rofecoxib]

Compound: CSc1ccc(/C=C2/C(C)=C(CC(=O)O)c3cc(F)ccc32)cc1 [SS, sulindac sulfide]
- IC50 [3]: 1.8 µM
- percentage of apoptotic cells (TUNEL) ([4]; HT-29, 100 µmol/L): 7.1%
- percentage of apoptotic cells (TUNEL) ([4]; HT-29, 200 µmol/L): 49.9%
- continuous treatment required to reach maximum potency of growth inhibition [5]: ~ 2 days

Compound: CSc1ccc(/C=C2/C(C)=C(CC(=O)NCCN(C)C)c3cc(F)ccc32)cc1 [SSA]
- tolerated dosage ([6]; mouse, in vivo): up to 300 mg/kg
- IC50 [7]: 1.2 µM
- mean body weight loss averaged over the duration of treatment [8, 11]: 1.1%
- mean body weight loss on any given day [8, 11]: ≤ 6%
- mean tumor weight ([8]; day 55, 250 mg/kg twice daily, control 2,534 mg): 1,141 mg
- plasma half-life ([9]; mouse, in vivo, po, 200 mg/kg): 9.9 h
- IC50 [2, 12]: 164 µM
- optimum treatment time for caspase induction [10]: ~ 4 hours
- IC50 [3, 13]: > 300 µM
- median number of days to reach a tumor weight of 2,000 mg [1]: 40.8 days
- median number of days to reach a tumor weight of 3,000 mg [1]: 53.2 days
- percentage of apoptotic cells (TUNEL) ([4]; HT-29, 10 µmol/L): 3.6%
- percentage of apoptotic cells (TUNEL) ([4]; HT-29, 25 µmol/L): 10.2%
- percentage of apoptotic cells (TUNEL) ([4]; HT-29, 50 µmol/L): 91.8%
- increase in potency compared with SS (growth inhibition) ([5]; HT-29 cell line): ~40 fold
- continuous treatment required to reach maximum potency of growth inhibition [5]: ~ 2 days

- IC50 [2]: > 300 µM
- IC50 [3]: > 300 µM
Compound: CC1=C(CC(=O)O)c2cc(F)ccc2/C1=C\c1ccc(S(C)(=O)=O)cc1 [Sulindac sulfone, sulindac sulfone]
- COX-2 IC50 [2, 14]: lack both COX-1 and COX-2 inhibitory activity
- COX-1 IC50 [3, 15]: lack both COX-1 and COX-2 inhibitory activity

Compound: CC1=C(CC(=O)O)c2cc(F)ccc2/C1=C\c1ccc([S+](C)[O-])cc1 (stereo not drawn) [Sulindac sulfoxide, sulindac]
- tolerated dosage ([6]; mice, once daily gastric gavage, 20 days of treatment): ≤ 50 mg/kg
- IC50 [7]: 222 µM
- plasma level ([9]; 1 h post gastric gavage of SSA (200 mg/kg)): 50 ± 40 nM
- plasma level ([9]; 2 h post gastric gavage of SSA (200 mg/kg)): 60 ± 10 nM
- plasma level ([9]; 4 h post gastric gavage of SSA (200 mg/kg)): 50 ± 10 nM
- plasma level ([9]; 8 h post gastric gavage of SSA (200 mg/kg)): 50 ± 14 nM
- plasma level ([9]; 16 h post gastric gavage of SSA (200 mg/kg)): BLD
- plasma level ([9]; 24 h post gastric gavage of SSA (200 mg/kg)): BLD
- COX-2 IC50 [2, 14]: lack both COX-1 and COX-2 inhibitory activity
- IC50 [2, 12]: > 300 µM
- COX-1 IC50 [3, 15]: lack both COX-1 and COX-2 inhibitory activity
- IC50 [3, 13]: > 300 µM
